# ChEMBL document CHEMBL4261499, “Chiral disubstituted piperidinyl ureas: a class of dual diacylglycerol lipase-α and ABHD6 inhibitors” (Medchemcomm, 2017)
# Target: T1, Monoacylglycerol lipase ABHD6 (Mus musculus) (UniProt Q8R2Y0)
# T1 sequence (whole entry): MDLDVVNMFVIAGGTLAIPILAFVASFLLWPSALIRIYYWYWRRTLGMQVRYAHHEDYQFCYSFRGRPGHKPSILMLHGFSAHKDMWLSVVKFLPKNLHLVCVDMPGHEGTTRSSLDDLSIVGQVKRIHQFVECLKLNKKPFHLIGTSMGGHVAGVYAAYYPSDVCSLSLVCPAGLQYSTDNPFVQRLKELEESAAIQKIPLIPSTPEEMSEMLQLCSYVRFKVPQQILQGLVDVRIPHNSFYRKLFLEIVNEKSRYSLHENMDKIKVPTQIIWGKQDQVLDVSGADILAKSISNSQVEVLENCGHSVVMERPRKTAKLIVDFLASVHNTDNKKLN
# Assay: Inhibition of MB064 labelling of ABHD6 in mouse brain homogenates at 10 uM pretreated for 30 mins followed by MB064 addition and measured after 20 mins by activity based protein profiling assay relative to control
# Type: tissue-based
# Outline: (§1)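 Mouse brain membrane proteome preincubated 30 min with inhibitor (10 μM), then labelled with MB064 probe (0.25 μM, 20 min). Readout by gel-based competitive ABPP. Band intensities corrected for protein loading per lane from Coomassie staining. Means ± SEM, n = 3.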
row,SMILES,inhibition [%]
1,O=C(N1CCC=C[C@@H]1COCc1ccccc1)n1ccc(-c2ccc(-c3ccccc3)cc2)n1,-3
2,O=C(N1CCC=C[C@H]1COCc1ccccc1)n1cc(-c2ccc(-c3ccccc3)cc2)nn1,84
3,O=C(N1CCC=C[C@@H]1COCc1ccccc1)n1ccc(-c2ccc(Br)cc2)n1,-3
4,O=C(N1CC=C[C@@H](O)[C@H]1COCc1ccccc1)n1cc(-c2ccc(-c3ccccc3)cc2)nn1,83
5,O=C(N1CCC=C[C@H]1Cc1ccccc1)n1cc(-c2ccc(-c3ccccc3)cc2)nn1,90
6,O=C(N1C[C@H](O)C=C[C@H]1COCc1ccccc1)n1cc(-c2ccc(-c3ccccc3)cc2)nn1,50
7,O=C(N1C[C@H](O)C=C[C@@H]1COCc1ccccc1)n1cc(-c2ccc(-c3ccccc3)cc2)nn1,95
8,O=C(N1CC=C[C@@H](O)[C@@H]1COCc1ccccc1)n1cc(-c2ccc(-c3ccccc3)cc2)nn1,18
9,O=C(N1CCC=C[C@@H]1Cc1ccccc1)n1cc(-c2ccc(-c3ccccc3)cc2)nn1,96
10,O=C(N1CCCC[C@@H]1Cc1ccccc1)n1cc(-c2ccc(-c3ccccc3)cc2)nn1,95
11,O=C(N1C[C@H](O)C=C[C@@H]1Cc1ccccc1)n1cc(-c2ccc(-c3ccccc3)cc2)nn1,96

# Target: T2, Diacylglycerol lipase-alpha (Mus musculus) (UniProt Q6WQJ1)
# T2 sequence (whole entry): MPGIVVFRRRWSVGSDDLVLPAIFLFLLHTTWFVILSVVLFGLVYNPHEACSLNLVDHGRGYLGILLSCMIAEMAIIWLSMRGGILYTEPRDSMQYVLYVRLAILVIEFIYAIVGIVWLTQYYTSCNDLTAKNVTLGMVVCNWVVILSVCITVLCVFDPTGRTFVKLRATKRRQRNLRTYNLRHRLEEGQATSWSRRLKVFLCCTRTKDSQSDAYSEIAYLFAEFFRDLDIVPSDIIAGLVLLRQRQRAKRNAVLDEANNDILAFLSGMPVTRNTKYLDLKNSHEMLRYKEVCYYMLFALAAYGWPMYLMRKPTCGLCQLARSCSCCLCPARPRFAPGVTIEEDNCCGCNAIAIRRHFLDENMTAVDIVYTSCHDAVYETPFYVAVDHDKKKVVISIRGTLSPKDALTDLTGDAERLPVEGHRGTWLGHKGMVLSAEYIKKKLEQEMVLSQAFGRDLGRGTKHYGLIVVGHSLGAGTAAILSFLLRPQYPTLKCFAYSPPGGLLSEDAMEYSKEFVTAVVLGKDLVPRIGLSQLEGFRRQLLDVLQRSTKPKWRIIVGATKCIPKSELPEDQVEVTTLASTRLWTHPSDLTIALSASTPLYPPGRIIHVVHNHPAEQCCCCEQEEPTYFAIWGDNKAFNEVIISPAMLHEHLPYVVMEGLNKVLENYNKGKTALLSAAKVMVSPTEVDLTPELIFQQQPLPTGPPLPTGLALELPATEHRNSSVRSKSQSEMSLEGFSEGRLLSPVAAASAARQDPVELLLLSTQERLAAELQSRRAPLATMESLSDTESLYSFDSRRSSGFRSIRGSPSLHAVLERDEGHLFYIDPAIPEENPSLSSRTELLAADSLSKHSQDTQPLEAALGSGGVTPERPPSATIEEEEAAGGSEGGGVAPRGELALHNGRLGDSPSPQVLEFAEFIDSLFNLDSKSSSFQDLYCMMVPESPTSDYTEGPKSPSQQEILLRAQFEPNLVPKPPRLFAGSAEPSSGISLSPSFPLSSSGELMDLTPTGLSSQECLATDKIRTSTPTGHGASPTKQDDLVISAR
# Assay: Inhibition of MB064 labelling of DAGLalpha in mouse brain homogenates at 10 uM pretreated for 30 mins followed by MB064 addition and measured after 20 mins by activity based protein profiling assay relative to control
# Type: tissue-based
# Outline: as §1
row,SMILES,inhibition [%]
1,O=C(N1CCC=C[C@H]1COCc1ccccc1)n1cc(-c2ccc(-c3ccccc3)cc2)nn1,30
2,O=C(N1CCC=C[C@@H]1COCc1ccccc1)n1ccc(-c2ccc(Br)cc2)n1,-3
3,O=C(N1CC=C[C@@H](O)[C@H]1COCc1ccccc1)n1cc(-c2ccc(-c3ccccc3)cc2)nn1,18
4,O=C(N1CCC=C[C@H]1Cc1ccccc1)n1cc(-c2ccc(-c3ccccc3)cc2)nn1,83
5,O=C(N1C[C@H](O)C=C[C@H]1COCc1ccccc1)n1cc(-c2ccc(-c3ccccc3)cc2)nn1,5
6,O=C(N1C[C@H](O)C=C[C@@H]1COCc1ccccc1)n1cc(-c2ccc(-c3ccccc3)cc2)nn1,87
7,O=C(N1CC=C[C@@H](O)[C@@H]1COCc1ccccc1)n1cc(-c2ccc(-c3ccccc3)cc2)nn1,6
8,O=C(N1CCC=C[C@@H]1Cc1ccccc1)n1cc(-c2ccc(-c3ccccc3)cc2)nn1,99
9,O=C(N1CCC=C[C@@H]1COCc1ccccc1)n1cnc(-c2ccc(-c3ccccc3)cc2)n1,0
10,O=C(N1CCCC[C@@H]1Cc1ccccc1)n1cc(-c2ccc(-c3ccccc3)cc2)nn1,99
11,O=C(N1CCC=C[C@@H]1COCc1ccccc1)n1cnc(-c2ccc(Br)cc2)c1,-9
12,O=C(N1C[C@H](O)C=C[C@@H]1Cc1ccccc1)n1cc(-c2ccc(-c3ccccc3)cc2)nn1,92

# Target: T3, Monoacylglycerol lipase ABHD6 (Homo sapiens, UniProt Q9BV23)
# T3 sequence (Q9BV23 whole entry): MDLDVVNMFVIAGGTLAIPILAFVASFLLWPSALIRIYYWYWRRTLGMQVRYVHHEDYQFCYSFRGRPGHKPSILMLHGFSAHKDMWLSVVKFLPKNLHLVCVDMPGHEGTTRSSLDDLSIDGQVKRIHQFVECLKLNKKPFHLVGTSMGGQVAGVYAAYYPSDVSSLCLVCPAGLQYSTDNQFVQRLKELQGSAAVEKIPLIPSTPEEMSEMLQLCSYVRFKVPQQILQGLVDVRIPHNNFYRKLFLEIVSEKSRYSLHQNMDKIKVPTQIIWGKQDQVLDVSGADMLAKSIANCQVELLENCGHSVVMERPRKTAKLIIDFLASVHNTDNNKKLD
# Assay: Inhibition of recombinant human ABHD6 expressed in HEK293 cells by AmplifuTM red dye based fluorescence assay
# Type: cell-based
# Outline: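 Membranes from transiently transfected HEK293T cells expressing human ABHD6, 40 μg mL-1 final protein. Real-time coupled fluorescence assay with natural substrate 2-AG (25 μM). Glycerol released is detected via glycerol kinase, glycerol-3-phosphate oxidase and HRP (0.2 U mL-1 each), 0.125 mM ATP and 10 μM Amplifu Red. Assay contains 5% DMSO and 0.5% acetonitrile. pIC50 ± SEM.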
row,SMILES,IC50 [nM]
1,O=C(N1CCC=C[C@@H]1COCc1ccccc1)n1ccc(-c2ccc(-c3ccccc3)cc2)n1,> 10000
2,O=C(N1CCC=C[C@H]1COCc1ccccc1)n1cc(-c2ccc(-c3ccccc3)cc2)nn1,100
3,O=C(Oc1ccc([N+](=O)[O-])cc1)N1CCC=C[C@@H]1COCc1ccccc1,> 10000
4,O=C(N1CCC=C[C@@H]1COCc1ccccc1)n1cnc(-c2ccc(-c3ccccc3)cc2)c1,> 10000
5,O=C(N1CCC=C[C@@H]1COCc1ccccc1)n1ccc(-c2ccc(Br)cc2)n1,> 10000
6,O=C(N1CC=C[C@@H](O)[C@H]1COCc1ccccc1)n1cc(-c2ccc(-c3ccccc3)cc2)nn1,251
7,O=C(N1CCC=C[C@H]1Cc1ccccc1)n1cc(-c2ccc(-c3ccccc3)cc2)nn1,25.1
8,O=C(N1C[C@H](O)C=C[C@H]1COCc1ccccc1)n1cc(-c2ccc(-c3ccccc3)cc2)nn1,316
9,O=C(N1C[C@H](O)C=C[C@@H]1COCc1ccccc1)n1cc(-c2ccc(-c3ccccc3)cc2)nn1,5.01
10,O=C(N1CC=C[C@@H](O)[C@@H]1COCc1ccccc1)n1cc(-c2ccc(-c3ccccc3)cc2)nn1,794
11,O=C(N1CCC=C[C@@H]1Cc1ccccc1)n1cc(-c2ccc(-c3ccccc3)cc2)nn1,2.51
12,O=C(N1CCC=C[C@@H]1COCc1ccccc1)n1cnc(-c2ccc(-c3ccccc3)cc2)n1,> 10000
13,O=C(N1CCC=C[C@@H]1COCc1ccccc1)n1cnc(-c2ccc(Br)cc2)c1,> 10000
14,O=C(N1C[C@H](O)C=C[C@@H]1Cc1ccccc1)n1cc(-c2ccc(-c3ccccc3)cc2)nn1,3.16

# Target: T4, Diacylglycerol lipase-alpha (Homo sapiens, UniProt Q9Y4D2)
# T4 sequence (Q9Y4D2 whole entry): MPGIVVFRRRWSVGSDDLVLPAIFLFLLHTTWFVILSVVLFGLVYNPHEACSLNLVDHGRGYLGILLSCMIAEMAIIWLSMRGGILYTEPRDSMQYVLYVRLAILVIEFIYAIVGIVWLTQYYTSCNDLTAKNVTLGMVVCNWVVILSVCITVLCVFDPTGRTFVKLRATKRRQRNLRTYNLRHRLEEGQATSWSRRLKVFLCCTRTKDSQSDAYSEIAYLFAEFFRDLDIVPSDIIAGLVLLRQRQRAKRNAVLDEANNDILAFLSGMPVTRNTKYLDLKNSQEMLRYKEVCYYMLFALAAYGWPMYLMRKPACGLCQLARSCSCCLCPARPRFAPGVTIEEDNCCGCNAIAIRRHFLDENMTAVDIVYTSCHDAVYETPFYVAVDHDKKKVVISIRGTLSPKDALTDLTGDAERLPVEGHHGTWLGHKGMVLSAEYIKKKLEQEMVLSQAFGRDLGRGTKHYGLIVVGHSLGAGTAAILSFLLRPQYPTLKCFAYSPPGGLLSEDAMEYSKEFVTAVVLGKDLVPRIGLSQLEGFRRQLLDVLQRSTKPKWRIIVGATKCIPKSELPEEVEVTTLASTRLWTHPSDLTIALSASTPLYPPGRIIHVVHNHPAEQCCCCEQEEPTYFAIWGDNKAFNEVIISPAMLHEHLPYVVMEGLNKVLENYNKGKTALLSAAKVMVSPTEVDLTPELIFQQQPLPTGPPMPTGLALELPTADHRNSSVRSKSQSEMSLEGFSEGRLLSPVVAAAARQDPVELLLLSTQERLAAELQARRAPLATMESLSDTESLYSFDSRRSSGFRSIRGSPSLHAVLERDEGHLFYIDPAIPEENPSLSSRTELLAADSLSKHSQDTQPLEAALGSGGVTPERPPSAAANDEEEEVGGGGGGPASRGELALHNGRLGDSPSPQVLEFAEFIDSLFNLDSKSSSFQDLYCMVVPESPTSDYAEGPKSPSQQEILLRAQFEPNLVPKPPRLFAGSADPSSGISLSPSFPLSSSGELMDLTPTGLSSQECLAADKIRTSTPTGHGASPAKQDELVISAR
# Assay: Inhibition of recombinant human DAGLalpha expressed in HEK293 cells using PNP-butyrate as substrate pretreated for 20 to 30 mins followed by substrate addition measured every 60 secs for 20 mins by colorimetric method
# Type: cell-based
# Outline: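 Membrane fraction from HEK293T cells transiently transfected with human DAGLα (PEI transfection, harvested at 72 h). Membranes used at 0.05 μg μL-1 final protein in 50 mM HEPES pH 7.2. Colorimetric readout of para-nitrophenylbutyrate hydrolysis. pIC50 ± SEM.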
row,SMILES,IC50 [nM]
1,O=C(N1CCC=C[C@@H]1COCc1ccccc1)n1ccc(-c2ccc(-c3ccccc3)cc2)n1,> 10000
2,O=C(N1CCC=C[C@H]1COCc1ccccc1)n1cc(-c2ccc(-c3ccccc3)cc2)nn1,1260
3,O=C(Oc1ccc([N+](=O)[O-])cc1)N1CCC=C[C@@H]1COCc1ccccc1,> 10000
4,O=C(N1CCC=C[C@@H]1COCc1ccccc1)n1cnc(-c2ccc(-c3ccccc3)cc2)c1,> 10000
5,O=C(N1CCC=C[C@@H]1COCc1ccccc1)n1ccc(-c2ccc(Br)cc2)n1,> 10000
6,O=C(N1CC=C[C@@H](O)[C@H]1COCc1ccccc1)n1cc(-c2ccc(-c3ccccc3)cc2)nn1,> 10000
7,O=C(N1CCC=C[C@H]1Cc1ccccc1)n1cc(-c2ccc(-c3ccccc3)cc2)nn1,79.4
8,O=C(N1C[C@H](O)C=C[C@H]1COCc1ccccc1)n1cc(-c2ccc(-c3ccccc3)cc2)nn1,> 10000
9,O=C(N1C[C@H](O)C=C[C@@H]1COCc1ccccc1)n1cc(-c2ccc(-c3ccccc3)cc2)nn1,25.1
10,O=C(N1CC=C[C@@H](O)[C@@H]1COCc1ccccc1)n1cc(-c2ccc(-c3ccccc3)cc2)nn1,> 10000
11,O=C(N1CCC=C[C@@H]1Cc1ccccc1)n1cc(-c2ccc(-c3ccccc3)cc2)nn1,0.794
12,O=C(N1CCC=C[C@@H]1COCc1ccccc1)n1cnc(-c2ccc(-c3ccccc3)cc2)n1,> 10000
13,O=C(N1CCC=C[C@@H]1COCc1ccccc1)n1cnc(-c2ccc(Br)cc2)c1,> 10000
14,O=C(N1C[C@H](O)C=C[C@@H]1Cc1ccccc1)n1cc(-c2ccc(-c3ccccc3)cc2)nn1,15.8
